10 compounds from ChEMBL document CHEMBL1131179, “Structural optimization affording 2-(R)-(1-(R)-3, 5-bis(trifluoromethyl)phenylethoxy)-3-(S)-(4-fluoro)phenyl-4- (3-oxo-1,2,4-triazol-5-yl)methylmorpholine, a potent, orally active, long-acting morpholine acetal human NK-1 receptor antagonist” (J Med Chem, 1998) can be followed below.

For one assay, the target named is Substance-P receptor (Homo sapiens, UniProt P25103). Nature of the assay: Displacement of [125I]-labeled SP from the human Tachykinin receptor 1 expressed in CHO cells. Format: cell-based. (Displacement assays read how much labelled ligand stays bound in the presence of the test substance.)
Sequence of Substance-P receptor (P25103 whole entry): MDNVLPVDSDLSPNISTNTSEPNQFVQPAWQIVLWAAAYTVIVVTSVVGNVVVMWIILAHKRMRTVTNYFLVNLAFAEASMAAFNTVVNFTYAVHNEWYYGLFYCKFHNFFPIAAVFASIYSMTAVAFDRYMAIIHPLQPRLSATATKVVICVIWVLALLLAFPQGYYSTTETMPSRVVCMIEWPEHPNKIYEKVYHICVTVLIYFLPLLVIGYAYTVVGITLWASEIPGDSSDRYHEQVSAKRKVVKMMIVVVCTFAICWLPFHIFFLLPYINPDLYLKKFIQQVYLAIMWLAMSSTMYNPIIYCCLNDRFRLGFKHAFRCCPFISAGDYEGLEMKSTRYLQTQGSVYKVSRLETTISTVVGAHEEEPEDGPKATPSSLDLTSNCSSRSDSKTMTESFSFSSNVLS
The test system of assay [1] is Gerbillinae. The assay is described as follows: Inhibition of GR 73632-induced foot tapping in gerbils upon intravenous administration of compound. It is filed as functional. To be noted: read-out: ID50 (the source's name). Summed up:
(§1)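 Male or female Mongolian gerbils (35–70 g) under isoflurane/oxygen anaesthesia. Test compound or vehicle is given iv into the jugular vein at 5 mL/kg. At 0, 4 or 24 h, GR 73,632 (3 pmol) is infused icv via a needle 4.5 mm below bregma. Hind foot tapping is timed for 5 min after recovery. 3–9 animals per dose. ID50 by nonlinear least-squares regression of mean data.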

Assay [2] relates to Cavia porcellus. Nature of the assay: Inhibition of resiniferatoxin-induced systemic vascular leakage in guinea pig (SYVAL) upon oral administration at 1 hr. It is filed as functional. The conditions noted are these: read-out: ID50 (the source's name). Summed up:
(§2)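 Guinea pigs dosed orally 1 or 24 h before iv resiniferatoxin challenge (400 µL/kg over 30 s, penile vein), given 10 min after Evans Blue. Killed 10 min post-challenge. Bladder, trachea and esophagus dried (24 h, 65 °C) and extracted with plasma in formamide (65 °C, 24 h). Extravasation read at OD620-650 against plasma, as mg plasma/g dry tissue. n = 4-12 per point; ID50 by nonlinear least-squares regression of mean data.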

The subject of assay [3] is Cavia porcellus. The assay is described as follows: Inhibition of resiniferatoxin-induced systemic vascular leakage in guinea pig (SYVAL) upon oral administration at 24 hr r. Format: functional. Summed up:
as §2

Assay [4] concerns Gerbillinae. The assay is described as follows: Inhibition of GR 73632-induced foot tapping in gerbils upon intravenous administration of compound after 4 hr. Format: functional. To be noted: read-out: ID50 (the source's name). In short, it runs like this: as §1
For assay [5], the system named is Gerbillinae. Nature of the assay: Inhibition of GR 73632-induced foot tapping in gerbils upon intravenous administration of compound after 24 hr. Format: functional. The conditions noted are these: read-out: ID50 (the source's name). Summed up: as §1
Assay [6] has as its system Mustela putorius furo. Nature of the assay: compound was tested for antiemetic action in ferret at 3 mg/kg after peroral administration followed by emetogen (apomorphine) challenge at 0.25 mg/kg, sc. Format: functional.
For assay [7], the system named is Mustela putorius furo. The assay is described as follows: compound was tested for antiemetic action in ferret at 3 mg/kg after peroral administration followed by emetogen (cisplatin) challenge at 10 mg/kg, iv after 60 min.
The subject of assay [8] is Mustela putorius furo. Nature of the assay: compound was tested for antiemetic action in ferret at 3 mg/kg after peroral administration followed by emetogen (morphine) challenge at 0.5 mg/kg, sc. It is filed as functional. Summed up:
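Male ferrets (1.0–2.0 kg) receive 3.0 mg/kg po in 0.5% Methocel or vehicle. 60 min later they get a sc emetogen: apomorphine or morphine 0.5 mg/kg. Retches and vomits are counted for 30 min versus vehicle controls. 4–7 animals per group.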

For assay [9], the system named is Mustela putorius furo. The assay is described as follows: compound was tested for antiemetic action in ferret at 0.3 mg/kg after intravenous administration followed by emetogen (cisplatin) challenge at 10 mg/kg, iv after 3 min. It is filed as functional. In short, it runs like this:
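Male ferrets (1.0–2.0 kg) under halothane receive 0.3 mg/kg iv in PEG 300 vehicle, then cisplatin 10 mg/kg iv 3 min later. Retches and vomits are counted over 240 min and compared with vehicle controls. 4–7 animals per group.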

Assay [10] relates to Mustela putorius furo. Nature of the assay: compound was tested for antiemetic action in ferret at 3 mg/kg after peroral administration followed by emetogen (cisplatin) challenge at 10 mg/kg, iv after 60 min. The source holds these as a separate data set.
The subject of assay [11] is Mustela putorius furo. Described as above. The source holds these as a separate data set.
For assay [12], the system named is Mustela putorius furo. The assay is described as above. This is another data set of the same source.

Structures are written as SMILES.

Usually IC50 stands for the concentration that gives 50% inhibition. A low value points to inhibition by little substance. On to `C[C@@H](O[C@H]1OCCN(Cc2n[nH]c(O)n2)[C@H]1c1ccccc1)c1cc(F)cc(C(F)(F)F)c1`, for which the concentration for half-maximal inhibition (IC50) at Substance-P receptor was found to be 0.1 nM.

For `O=c1[nH]nc(CN2CCO[C@H](OCc3cc(C(F)(F)F)cc(C(F)(F)F)c3)[C@@H]2c2ccc(F)cc2)[nH]1`, the ED50 amounted to 0.3 mg/kg in the assay with Gerbillinae [1], 0.008 mg/kg in the assay on Cavia porcellus [2], 0.07 mg/kg in the assay on Gerbillinae [4] and 1.24 mg/kg in the assay on Gerbillinae [5]. Further, the ID90 in the assay with Cavia porcellus [3] turned out to be 2.3 mg/kg. This compound had an IC50 at Substance-P receptor of 0.07 nM.

In turn, `C[C@@H](O[C@H]1OCCN(Cc2n[nH]c(=O)[nH]2)[C@H]1c1ccccc1)c1cc(C(F)(F)F)cc(C(F)(F)F)c1` displayed an IC50 on Substance-P receptor of 0.88 nM. This lies in the sub-nanomolar range.

As to `C[C@H](O[C@H]1OCCN(Cc2n[nH]c(O)n2)[C@H]1c1ccccc1)c1cc(C(F)(F)F)cc(C(F)(F)F)c1`, the ED50 is 0.16 mg/kg in the assay with Gerbillinae [1], 0.01 mg/kg in the assay on Cavia porcellus [2], 0.04 mg/kg in the assay with Gerbillinae [4] and 1.11 mg/kg in the assay on Gerbillinae [5]. Moreover, the ID90 in the assay with Cavia porcellus [3] was 2.3 mg/kg. The same compound had an IC50 at Substance-P receptor of 0.09 nM.

The compound `C[C@@H](O[C@H]1OCCN(Cc2n[nH]c(O)n2)[C@H]1c1ccccc1)c1cccc(C(F)(F)F)c1` gave an IC50 at Substance-P receptor of 0.27 nM.

In the case of `O=c1[nH]nc(CN2CCO[C@H](OCc3cc(C(F)(F)F)cc(C(F)(F)F)c3)[C@@H]2c2ccccc2)[nH]1`, the values for the ED50 with Gerbillinae [1], in the assay on Cavia porcellus [2] and in the assay with Gerbillinae [5] were 0.85 mg/kg, 0.006 mg/kg and 2.88 mg/kg, respectively. The compound further showed an ID90 in the assay with Cavia porcellus [3] of 5.4 mg/kg.

Take `COc1ccc(-n2nnnc2C(F)(F)F)cc1CNC1CCCNC1c1ccccc1` (racemic): the ED50 with Gerbillinae [1] is 0.04 mg/kg; in the assay on Gerbillinae [4], 0.02 mg/kg; in the assay with Gerbillinae [5] it was more than 10 mg/kg.

Turning to `COc1ccc(OC(F)(F)F)cc1CN[C@H]1CCCN[C@H]1c1ccccc1` (racemic), the ED50 in the assay with Gerbillinae [1] came to 0.03 mg/kg; in the assay on Cavia porcellus [2] it was 0.01 mg/kg; with Gerbillinae [4], 0.24 mg/kg; in the assay with Gerbillinae [5], 5.37 mg/kg. In the assay on Cavia porcellus [3], this compound returned an ID90 of more than 10 mg/kg.

For the compound `C[C@@H](O[C@H]1OCCN(Cc2n[nH]c(=O)[nH]2)[C@H]1c1ccc(F)cc1)c1cc(C(F)(F)F)cc(C(F)(F)F)c1` [APREPITANT], the Control retches in the assay with Mustela putorius furo [6] is reported as 28.3; with Mustela putorius furo [8], 44.7; in the assay on Mustela putorius furo [9], 100; with Mustela putorius furo [11] it was 154.8. Also, the Control vomits in the assay on Mustela putorius furo [6] is given as 3.3; in the assay with Mustela putorius furo [8], 5.5; in the assay on Mustela putorius furo [9], 12.7; in the assay on Mustela putorius furo [12], 22.3. In addition, the Retches amounted to 4.1 in the assay with Mustela putorius furo [6], 6 in the assay on Mustela putorius furo [8], 5.3 in the assay on Mustela putorius furo [9] and 2.8 in the assay with Mustela putorius furo [10]. The Vomits came to 0.7 in the assay on Mustela putorius furo [6], 0.5 in the assay on Mustela putorius furo [7], 0.5 with Mustela putorius furo [8] and 1 in the assay with Mustela putorius furo [9]. Further, the ED50 with Gerbillinae [1] is 0.36 mg/kg; in the assay on Cavia porcellus [2], 0.008 mg/kg; in the assay with Gerbillinae [4] it was 0.04 mg/kg; in the assay on Gerbillinae [5], 0.33 mg/kg. In the assay on Cavia porcellus [3], this compound showed an ID90 of 1.8 mg/kg.

Turning to `COc1ccc(-n2nnnc2C(F)(F)F)cc1CN[C@H]1CCCN[C@H]1c1ccccc1` [VOFOPITANT], the ED50 in the assay with Cavia porcellus [2] was determined as 0.007 mg/kg. For the same compound, the ID90 with Cavia porcellus [3] was more than 10 mg/kg. In addition, the half-maximal inhibitory concentration (IC50) on Substance-P receptor came to 0.08 nM.
